Test results published in ChEMBL document CHEMBL4041500, “Attenuation of Mycobacterium species through direct and macrophage mediated pathway by unsymmetrical diaryl urea” (Eur J Med Chem, 2017).
Converted amounts (≈) assume the structure as drawn. The source made the active and inactive calls. The calls are words filed in the database; no cut-off is given here.

Key:
[1] = system: Mycolicibacterium smegmatis; assay: Antimycobacterial activity against Mycobacterium smegmatis MC2 155 after 48 hrs by serial dilution method; format: functional; details: str. MC2 155, 48 h
Summary of the method: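 M. smegmatis grown in Middlebrook 7H9 with 10% albumin–dextrose complex and 0.03% Tween80 at 37 °C. Twofold serial dilutions of compound were combined with mid-log culture diluted to OD570 0.01, giving a final range of […] in 7H9 broth. Incubated in ambient air at 37 °C for 48 h. MIC taken as the lowest concentration preventing visible growth.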

[2] = system: Mycobacterium tuberculosis; assay: Antimycobacterial activity against Mycobacterium tuberculosis H37Rv ATCC 27294 after 7 days by microplate alamar blue assay; format: functional; details: H37Rv ATCC 27294, 168 h
Summary of the method: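 MABA run in 7H12 medium in 96-well plates for 7 days at 37 °C. Alamar Blue and Tween 80 were then added for a further 24 h. Fluorescence was read at 530/590 nm. MIC was the lowest concentration giving a 90% fluorescence (or luminescence) reduction versus controls. Luciferase reporter strains or intracellular ATP were used for compounds with background fluorescence. Isoniazid and rifampin were run as controls.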

[3] = system: HepG2; assay: Cytotoxicity against human HepG2 cells assessed as reduction in cell viability after 72 hrs by MTT assay; format: cell-based; details: hepg2, 72 h
Summary of the method: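 HepG2 cells grown in Eagle's MEM with 10% FBS at 37 °C and 5% CO2. Cells were scraped, resuspended at ~1 × 10^6 cells/mL, plated and left 24 h, then exposed to compound at 400 to 0.2 µg/mL for 72 h. Viability read by MTT assay. IC50 (50% loss of viability) taken from a dose–response curve versus log10 concentration.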

[4] = system: Peritoneal macrophage; assay: Cytotoxicity against Balb/c mouse peritoneal macrophages assessed as reduction in cell viability after 48 hrs by MTT assay; format: cell-based
Summary of the method: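 Murine peritoneal macrophages, 1 × 10^6 cells/well, exposed to compound at 0.1 to 250 µg/ml in RPMI-1640 with 10% FBS for 48h. MTT (5 mg/ml) added for 3 h at 37°C, formazan dissolved in 0.04M HCl in isopropanol for 15 min at room temperature, absorbance read at 570 nm. IC50 (50% loss of viability) taken from a dose–response curve of percentage activity versus log10 concentration.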

[5] = system: Mycobacterium tuberculosis; assay: Antimycobacterial activity against Mycobacterium tuberculosis H37Rv ATCC 27294 at 50 ug/ml after 7 days by microplate alamar blue assay relative to control; format: functional; details: H37Rv ATCC 27294, 168 h
[6] = system: Mycobacterium tuberculosis; assay: Antimycobacterial activity against Mycobacterium tuberculosis MC2 6030 after 2 to 3 weeks by agar plate method; format: functional
Summary of the method: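 Strain mc²6030 is a pantothenate auxotroph lacking RD1, grown at 37 °C in Sauton's medium plus 20 μg/ml pantothenic acid. Serial 10-fold dilutions of actively growing culture were plated on 7H10/OADC agar with 20 μg/ml pantothenic acid and increasing compound concentrations, from 10 mg/ml DMSO stocks. Plates were held 2–3 weeks at 37 °C. MIC was the concentration inhibiting 99% of growth; isoniazid served as control.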

[7] = system: Mycolicibacterium smegmatis; assay: Inhibition of epoxy-mycolic acid biosynthesis in Mycobacterium smegmatis MC2 155 assessed as reduction in [1-14C]acetate incorporation at 5 times antibacterial MIC preincubated for 90 mins followed by [1-14C]acetate addition measured after 1 hr by liquid scintillation counting based TLC method; format: functional; details: str. MC2 155
[8] = system: Mycolicibacterium smegmatis; assay: Inhibition of fattyacid biosynthesis in Mycobacterium smegmatis MC2 155 assessed as reduction in [1-14C]acetate incorporation at 5 times antibacterial MIC preincubated for 90 mins followed by [1-14C]acetate addition measured after 1 hr by liquid scintillation counting based TLC method; format: functional; details: str. MC2 155

SMILES | MIC [1] [µg/mL] | MIC90 [2] [µg/mL] | Activity [3] [µg/mL] | Activity [4] [µg/mL] | inhibition at 50 µg/mL [5] [%] | MIC99 [6] [µg/mL] | inhibition [7] | inhibition [8]
CC(C)CCOc1ccc(NC(=S)Nc2ccc(OCCC(C)C)cc2)cc1 [TIOCARLIDE] | 25 (≈ 62.4 µM) | 2.3 (≈ 5.74 µM) | 31.3 | 12.5 | – | – | – | –
CCCCOc1cccc(NC(=O)Nc2cccc([N+](=O)[O-])c2)c1 | > 200 | > 50 | 97.3 | 74.3 | 79 | 50 (≈ 152 µM) | – | –
CCCCOc1cccc(NC(=O)Nc2ccccc2)c1 | > 200 | > 50 | 124.1 | 121.7 | 57 | 50 to 100 (≈ 176 to 352 µM) | – | –
C=CCOc1cccc(NC(=O)Nc2cccc([N+](=O)[O-])c2)c1 | 50 (≈ 160 µM) | > 50 | 105.6 | 78.4 | 76 | 5 (≈ 16 µM) | – | –
CC(C)=CCOc1cccc(NC(=O)Nc2ccccc2Cl)c1 | 50 (≈ 151 µM) | > 50 | 128.2 | 105.6 | 64 | – | – | –
CCCCOc1ccc(NC(=O)Nc2cccc(C#N)c2)cc1 | > 200 | > 50 | 206.7 | 180.9 | 22 | > 100 | – | –
C=CCOc1cccc(NC(=O)Nc2ccccc2)c1 | 100 (≈ 373 µM) | > 50 | 150.6 | 142.5 | 73 | 20 (≈ 74.5 µM) | – | –
CC(C)=CCOc1cccc(NC(=O)Nc2cccc(F)c2)c1 | 25 (≈ 79.5 µM) | > 50 | 94 | 83.7 | 89 | – | Active | inactive
CC(C)=CCOc1cccc(NC(=O)Nc2ccccc2C(F)(F)F)c1 | 12.5 (≈ 34.3 µM) | > 50 | 71.4 | 69.4 | 45 | – | – | –
C=CCOc1ccc(NC(=O)Nc2cccc(C#N)c2)cc1 | > 200 | > 50 | 103.5 | 96.7 | 66 | > 100 | – | –
CC(C)=CCOc1cccc(NC(=O)Nc2ccccc2Br)c1 | 25 (≈ 66.6 µM) | 38.7 (≈ 103 µM) | 131.9 | 119.4 | – | – | – | –
CCCCOc1ccc(NC(=O)Nc2cccc([N+](=O)[O-])c2)cc1 | – | – | – | 75.2 | – | – | – | –
CCCCOc1ccc(NC(=O)Nc2ccccc2)cc1 | > 200 | > 50 | 132.5 | 108.9 | 41 | > 100 | – | –
CC(C)=CCOc1ccc(NC(=O)Nc2ccccc2C)cc1 | 50 to 200 (≈ 161 to 644 µM) | > 50 | – | 81.3 | 61 to 75 | 50 to 100 (≈ 161 to 322 µM) | – | –
CC(C)=CCOc1cccc(NC(=O)Nc2ccc([N+](=O)[O-])cc2)c1 | 100 (≈ 293 µM) | > 50 | 91.6 | 75.2 | 94 | – | – | –
CC(C)=CCOc1cccc(NC(=O)Nc2cccc(Br)c2)c1 | 12.5 (≈ 33.3 µM) | 26.5 (≈ 70.6 µM) | 148.1 | 131.8 | – | – | – | –
CC(C)=CCOc1cccc(NC(=O)Nc2ccccc2)c1 | > 200 | > 50 | 168.2 | 141.8 | 79 | 30 (≈ 101 µM) | – | –
CC(C)=CCOc1cccc(NC(=O)Nc2ccc(C)cc2)c1 | 12.5 (≈ 40.3 µM) | 10.5 (≈ 33.8 µM) | 140.6 | 127.6 | – | – | – | –

SMILES | MIC [1] [µg/mL] | MIC90 [2] [µg/mL] | Activity [3] [µg/mL] | Activity [4] [µg/mL] | inhibition at 50 µg/mL [5] [%] | MIC99 [6] [µg/mL] | inhibition [7] | inhibition [8]
CCCCOc1cccc(NC(=O)Nc2ccccc2C)c1 | > 200 | > 50 | 175.1 | 152.9 | 70 | > 100 | – | –
CC(C)=CCOc1cccc(NC(=O)Nc2ccc(F)cc2)c1 | 100 (≈ 318 µM) | > 50 | 102.8 | 87.1 | 68 | – | – | –
CC(C)=CCOc1cccc(NC(=O)Nc2cccc(C)c2)c1 | 50 (≈ 161 µM) | 32.2 (≈ 104 µM) | 175.3 | 160.3 | – | – | – | –
C=CCOc1ccc(NC(=O)Nc2ccccc2C)cc1 | 50 (≈ 177 µM) | 24.5 (≈ 86.8 µM) | 99.2 | 122.1 | – | 100 (≈ 354 µM) | – | –
CC(C)=CCOc1cccc(NC(=O)Nc2ccc(Br)cc2)c1 | 50 to 100 (≈ 133 to 266 µM) | > 50 | 135.6 | 140.2 | 86 | – | – | –
CC(C)=CCOc1cccc(NC(=O)Nc2ccc(C(F)(F)F)cc2)c1 | 6.25 (≈ 17.2 µM) | > 50 | 142.2 | 115.3 | 69 | – | – | –
CC(C)=CCOc1cccc(NC(=O)Nc2ccc(Cl)cc2)c1 | 50 to 100 (≈ 151 to 302 µM) | > 50 | 122.3 | 115.3 | 75 | – | – | –
NNC(=O)c1ccncc1 [ISONIAZID] | 6.25 (≈ 45.6 µM) | 0.11 (≈ 0.802 µM) | > 200 | > 200 | – | 0.05 (≈ 0.365 µM) | – | –
CC(C)=CCOc1cccc(NC(=O)Nc2ccccc2F)c1 | 50 (≈ 159 µM) | > 50 | 82.4 | 68.2 | 45 | – | – | –
C=CCOc1cccc(NC(=O)Nc2ccccc2C)c1 | > 200 | > 50 | 102.4 | 90.3 | 68 | > 100 | – | –
C=CCOc1ccc(NC(=O)Nc2cccc([N+](=O)[O-])c2)cc1 | 100 (≈ 319 µM) | 45.5 (≈ 145 µM) | 111.4 | 87.5 | – | 10 to 100 (≈ 31.9 to 319 µM) | – | –
CC(C)=CCOc1ccc(NC(=O)Nc2cccc(C#N)c2)cc1 | 50 (≈ 156 µM) | > 500 | 186.4 | 169.1 | 82 | 5 (≈ 15.6 µM) | – | –
C=CCOc1ccc(NC(=O)Nc2ccccc2)cc1 | > 200 | > 50 | 182.4 | 152.6 | 84 | > 100 | – | –
CC(C)=CCOc1cccc(NC(=O)Nc2cccc(Cl)c2)c1 | 25 (≈ 75.6 µM) | 48.6 (≈ 147 µM) | 114.3 | 96.7 | – | – | – | –
CC(C)=CCOc1ccc(NC(=O)Nc2cccc([N+](=O)[O-])c2)cc1 | > 200 | > 50 | 142.6 | 131.2 | 69 | > 100 | – | –
CC(C)=CCOc1cccc(NC(=O)Nc2cccc(C(F)(F)F)c2)c1 | 3.12 (≈ 8.56 µM) | 40.2 (≈ 110 µM) | 135.6 | 116.7 | – | – | Active | inactive
CC(C)=CCOc1cccc(NC(=O)Nc2ccccc2[N+](=O)[O-])c1 | > 200 | > 50 | 61.4 | 58.1 | 43 | – | – | –
